Laboratory results published in ChEMBL document CHEMBL1157912, “Impact of nature and length of linker incorporated in agonists on toll-like receptor 9-mediated immune responses” (J Med Chem, 2010).

Tests used:
[1] = molecular target: T1, Toll-like receptor 9 (Mus musculus) (UniProt Q9EQU3); assay: Activation of mouse TLR9 expressed in HEK293 cells assessed as induction of NF-kappaB activity after 18 hrs by SEAP assay; format: cell-based
T1 sequence (whole entry): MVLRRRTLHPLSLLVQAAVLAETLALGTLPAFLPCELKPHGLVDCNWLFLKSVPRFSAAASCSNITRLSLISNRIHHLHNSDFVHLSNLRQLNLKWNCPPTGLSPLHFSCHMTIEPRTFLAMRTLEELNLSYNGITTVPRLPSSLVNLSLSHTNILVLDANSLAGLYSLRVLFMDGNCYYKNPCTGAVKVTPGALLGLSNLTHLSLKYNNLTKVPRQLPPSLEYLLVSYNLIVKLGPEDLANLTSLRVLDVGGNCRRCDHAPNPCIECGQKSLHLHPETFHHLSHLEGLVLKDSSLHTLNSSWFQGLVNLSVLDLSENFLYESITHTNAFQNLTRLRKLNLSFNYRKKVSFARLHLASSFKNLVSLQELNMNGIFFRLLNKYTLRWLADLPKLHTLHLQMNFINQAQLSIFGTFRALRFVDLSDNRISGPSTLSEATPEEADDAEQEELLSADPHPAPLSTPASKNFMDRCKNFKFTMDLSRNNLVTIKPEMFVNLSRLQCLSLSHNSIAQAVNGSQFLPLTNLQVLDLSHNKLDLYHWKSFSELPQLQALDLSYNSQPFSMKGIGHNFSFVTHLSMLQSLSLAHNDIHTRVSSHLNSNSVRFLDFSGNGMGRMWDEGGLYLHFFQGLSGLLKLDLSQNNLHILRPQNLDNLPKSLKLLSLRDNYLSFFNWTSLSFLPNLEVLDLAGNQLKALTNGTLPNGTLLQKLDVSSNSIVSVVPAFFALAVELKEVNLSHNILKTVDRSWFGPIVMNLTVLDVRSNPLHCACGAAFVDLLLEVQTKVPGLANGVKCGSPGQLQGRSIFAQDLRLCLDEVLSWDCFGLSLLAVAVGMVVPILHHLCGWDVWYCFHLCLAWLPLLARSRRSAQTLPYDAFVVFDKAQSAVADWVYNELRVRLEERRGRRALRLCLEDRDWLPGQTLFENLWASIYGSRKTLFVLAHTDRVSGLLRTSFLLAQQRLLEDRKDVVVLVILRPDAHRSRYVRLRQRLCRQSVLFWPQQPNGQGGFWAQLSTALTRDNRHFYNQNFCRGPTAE
How it was run: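 HEK293 cells stably expressing mouse TLR9 were grown in DMEM with 10% heat-inactivated FBS. At 80% confluence they were transiently transfected with a SEAP reporter plasmid (100 ng/well, lipofectamine) for 6 h. Medium was then replaced and agonists were added for 18 h. Supernatant SEAP was read with QuantiBlue substrate at 620-645 nm. Results are expressed as fold NF-κB activity over PBS control.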

[2] = molecular target: T2, Toll-like receptor 9 (Homo sapiens) (UniProt Q9NR96); assay: Induction of TLR9-mediated immune stimulation in human PBMC assessed as IL6 production at 10 ug/ml after 24 hrs by luminex multiplex assay (RVb = 0.01 ng/ml)
T2 sequence (whole entry): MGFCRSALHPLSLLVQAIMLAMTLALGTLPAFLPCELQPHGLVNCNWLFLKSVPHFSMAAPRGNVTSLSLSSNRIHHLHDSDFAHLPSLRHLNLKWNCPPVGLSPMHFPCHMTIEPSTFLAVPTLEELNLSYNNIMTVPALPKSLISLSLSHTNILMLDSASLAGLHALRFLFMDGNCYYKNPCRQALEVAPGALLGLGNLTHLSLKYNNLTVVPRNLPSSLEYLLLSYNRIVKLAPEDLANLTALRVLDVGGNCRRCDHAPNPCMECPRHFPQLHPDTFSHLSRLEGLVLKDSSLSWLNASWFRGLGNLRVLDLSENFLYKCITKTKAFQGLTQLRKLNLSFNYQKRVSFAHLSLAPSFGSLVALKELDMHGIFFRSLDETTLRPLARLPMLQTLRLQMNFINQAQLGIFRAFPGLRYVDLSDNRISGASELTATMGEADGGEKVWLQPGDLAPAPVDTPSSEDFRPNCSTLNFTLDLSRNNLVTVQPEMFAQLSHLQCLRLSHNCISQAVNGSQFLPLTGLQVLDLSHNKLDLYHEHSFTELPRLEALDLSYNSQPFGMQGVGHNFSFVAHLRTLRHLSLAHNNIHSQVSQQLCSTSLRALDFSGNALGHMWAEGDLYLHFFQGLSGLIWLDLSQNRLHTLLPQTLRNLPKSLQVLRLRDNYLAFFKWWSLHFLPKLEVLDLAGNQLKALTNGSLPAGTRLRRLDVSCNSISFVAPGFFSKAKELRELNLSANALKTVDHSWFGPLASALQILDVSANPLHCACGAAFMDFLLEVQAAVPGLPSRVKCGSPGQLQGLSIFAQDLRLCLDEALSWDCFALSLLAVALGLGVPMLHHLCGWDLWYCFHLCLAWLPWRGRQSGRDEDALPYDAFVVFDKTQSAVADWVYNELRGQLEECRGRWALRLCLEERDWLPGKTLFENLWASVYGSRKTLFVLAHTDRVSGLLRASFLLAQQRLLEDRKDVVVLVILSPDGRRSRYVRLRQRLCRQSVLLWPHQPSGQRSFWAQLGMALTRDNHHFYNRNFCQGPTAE

[3] = molecular target: T2, Toll-like receptor 9 (Homo sapiens); assay: Induction of TLR9-mediated immune stimulation in human PBMC assessed as MIP1alpha production at 10 ug/ml after 24 hrs by luminex multiplex assay (RVb = 0.01 ng/ml)
[4] = molecular target: T1, Toll-like receptor 9 (Mus musculus); assay: Induction of TLR9-mediated IL12 production in C57BL/6 mouse spleen cells after 24 hrs by ELISA; format: cell-based
How it was run: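 C57BL/6 mouse spleen cells were cultured with agonists at 0.1, 0.3, 1, 3 and 10 μg/mL for 24 h. Secreted IL-12 and IL-6 in the supernatants were measured by ELISA. Values are averages of triplicate wells from one representative of at least two independent experiments.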

[5] = molecular target: T2, Toll-like receptor 9 (Homo sapiens); assay: Induction of TLR9-mediated immune stimulation in human PBMC assessed as IL6 production at 2 ug/ml after 24 hrs by luminex multiplex assay (RVb = 0.01 ng/ml)
[6] = molecular target: T2, Toll-like receptor 9 (Homo sapiens); assay: Induction of TLR9-mediated immune stimulation in human PBMC assessed as MCP1 production at 2 ug/ml after 24 hrs by luminex multiplex assay (RVb = 0.08 +/- 0.02 ng/ml)
[7] = molecular target: T2, Toll-like receptor 9 (Homo sapiens); assay: Induction of TLR9-mediated immune stimulation in human PBMC assessed as MCP1 production at 10 ug/ml after 24 hrs by luminex multiplex assay (RVb = 0.08 +/- 0.02 ng/ml)
[8] = molecular target: T2, Toll-like receptor 9 (Homo sapiens); assay: Induction of TLR9-mediated immune stimulation in human PBMC assessed as IP10 production at 10 ug/ml after 24 hrs by luminex multiplex assay (RVb = 0.00 ng/ml)
[9] = molecular target: T2, Toll-like receptor 9 (Homo sapiens); assay: Induction of TLR9-mediated immune stimulation in human PBMC assessed as MIP1beta production at 10 ug/ml after 24 hrs by luminex multiplex assay (RVb = 0.03 +/- 0.02 ng/ml)

Activity [1] | Activity [2] [ng/mL] | Activity [3] [ng/mL] | Activity [4] | Activity [5] [ng/mL] | Activity [6] [ng/mL] | Activity [7] [ng/mL] | Activity [8] [ng/mL] | Activity [9] [ng/mL] | SMILES
Dose-dependent effect | 0.5 | 0.37 | Dose-dependent effect | 0.36 | 0.46 | 1.88 | 0.01 | 1.41 | Cc1cn([C@H]2C[C@H](OCC(O)COP(=O)(S)O[C@H]3C[C@H](n4cc(C)c(=O)[nH]c4=O)O[C@@H]3COP(=O)(S)O[C@H]3[C@@H](O)[C@H](n4ccc(N)nc4=O)O[C@@H]3COP(=O)(S)O[C@H]3C[C@H](n4cc(C)c(=O)[nH]c4=O)O[C@@H]3COP(=O)(S)O[C@H]3C[C@H](n4cc(C)c(=O)[nH]c4=O)O[C@@H]3COP(=O)(S)O[C@H]3C[C@H](n4ccc5c(=O)[nH]c(N)nc54)O[C@@H]3COP(=O)(S)O[C@H]3[C@@H](O)[C@H](n4ccc(N)nc4=O)O[C@@H]3COP(=O)(S)O[C@H]3C[C@H](n4cc(C)c(=O)[nH]c4=O)O[C@@H]3COP(=O)(S)O[C@H]3[C@@H](O)[C@H](n4cnc5c(=O)[nH]c(N)nc54)O[C@@H]3COP(=O)(S)O[C@H]3C[C@H](n4cc(C)c(=O)[nH]c4=O)O[C@@H]3COP(=O)(S)O[C@H]3[C@@H](O)[C@H](n4ccc(N)nc4=O)O[C@@H]3COP(=O)(S)O[C@H]3C[C@H](n4cc(C)c(=O)[nH]c4=O)O[C@@H]3CO)[C@@H](COP(=O)(S)O[C@H]3[C@@H](O)[C@H](n4ccc(N)nc4=O)O[C@@H]3COP(=O)(S)O[C@H]3C[C@H](n4cc(C)c(=O)[nH]c4=O)O[C@@H]3COP(=O)(S)O[C@H]3C[C@H](n4cc(C)c(=O)[nH]c4=O)O[C@@H]3COP(=O)(S)O[C@H]3C[C@H](n4ccc5c(=O)[nH]c(N)nc54)O[C@@H]3COP(=O)(S)O[C@H]3[C@@H](O)[C@H](n4ccc(N)nc4=O)O[C@@H]3COP(=O)(S)O[C@H]3C[C@H](n4cc(C)c(=O)[nH]c4=O)O[C@@H]3COP(=O)(S)O[C@H]3[C@@H](O)[C@H](n4cnc5c(=O)[nH]c(N)nc54)O[C@@H]3COP(=O)(S)O[C@H]3C[C@H](n4cc(C)c(=O)[nH]c4=O)O[C@@H]3COP(=O)(S)O[C@H]3[C@@H](O)[C@H](n4ccc(N)nc4=O)O[C@@H]3COP(=O)(S)O[C@H]3C[C@H](n4cc(C)c(=O)[nH]c4=O)O[C@@H]3CO)O2)c(=O)[nH]c1=O (stereo partly drawn)
Dose-dependent effect | 0.67 | 0.67 | Dose-dependent effect | 0.3 | 0.29 | 8.45 | 0.03 | 2.15 | Cc1cn([C@H]2C[C@H](O[C@H]3C[C@@H](O)C[C@@H](OP(=O)(S)O[C@H]4C[C@H](n5cc(C)c(=O)[nH]c5=O)O[C@@H]4COP(=O)(S)O[C@H]4[C@@H](O)[C@H](n5ccc(N)nc5=O)O[C@@H]4COP(=O)(S)O[C@H]4C[C@H](n5cc(C)c(=O)[nH]c5=O)O[C@@H]4COP(=O)(S)O[C@H]4C[C@H](n5cc(C)c(=O)[nH]c5=O)O[C@@H]4COP(=O)(S)O[C@H]4C[C@H](n5ccc6c(=O)[nH]c(N)nc65)O[C@@H]4COP(=O)(S)O[C@H]4[C@@H](O)[C@H](n5ccc(N)nc5=O)O[C@@H]4COP(=O)(S)O[C@H]4C[C@H](n5cc(C)c(=O)[nH]c5=O)O[C@@H]4COP(=O)(S)O[C@H]4[C@@H](O)[C@H](n5cnc6c(=O)[nH]c(N)nc65)O[C@@H]4COP(=O)(S)O[C@H]4C[C@H](n5cc(C)c(=O)[nH]c5=O)O[C@@H]4COP(=O)(S)O[C@H]4[C@@H](O)[C@H](n5ccc(N)nc5=O)O[C@@H]4COP(=O)(S)O[C@H]4C[C@H](n5cc(C)c(=O)[nH]c5=O)O[C@@H]4CO)C3)[C@@H](COP(=O)(S)O[C@H]3[C@@H](O)[C@H](n4ccc(N)nc4=O)O[C@@H]3COP(=O)(S)O[C@H]3C[C@H](n4cc(C)c(=O)[nH]c4=O)O[C@@H]3COP(=O)(S)O[C@H]3C[C@H](n4cc(C)c(=O)[nH]c4=O)O[C@@H]3COP(=O)(S)O[C@H]3C[C@H](n4ccc5c(=O)[nH]c(N)nc54)O[C@@H]3COP(=O)(S)O[C@H]3[C@@H](O)[C@H](n4ccc(N)nc4=O)O[C@@H]3COP(=O)(S)O[C@H]3C[C@H](n4cc(C)c(=O)[nH]c4=O)O[C@@H]3COP(=O)(S)O[C@H]3[C@@H](O)[C@H](n4cnc5c(=O)[nH]c(N)nc54)O[C@@H]3COP(=O)(S)O[C@H]3C[C@H](n4cc(C)c(=O)[nH]c4=O)O[C@@H]3COP(=O)(S)O[C@H]3[C@@H](O)[C@H](n4ccc(N)nc4=O)O[C@@H]3COP(=O)(S)O[C@H]3C[C@H](n4cc(C)c(=O)[nH]c4=O)O[C@@H]3CO)O2)c(=O)[nH]c1=O (stereo partly drawn)
